The subject of one experiment is HEK293. Description: Effect on intracellular calcium level in non transfected HEK293 cells at >10 uM. In kind it is functional, cell-based. The settings on record: Homo sapiens. An outline of the steps: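 GFP-negative (untransfected) HEK293 cells from the same coverslips were imaged by fura-2 ratio. Compound was applied at concentrations above 10 µM.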
In experiment [1] the target is Transient receptor potential cation channel subfamily V member 4 (Mus musculus, UniProt Q9EPK8, S557A). Description: Activation of mouse TRPV4 S557A mutant expressed in HEK293 cells assessed as increase in intracellular calcium concentration. In kind it is cell-based. An outline of the steps:
(§1)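 mTRPV4 (wild type or the Y556A, S557A or W586A TM3-4 mutant) in pCAGGS/Ires-GFP was transiently transfected into HEK293 cells and incubated overnight. GFP-positive cells on poly-L-lysine coverslips were loaded with 4 µM Fura-2 AM for 30 min at 37 °C and perfused with Krebs solution (1.5 mM CaCl2, pH 7.4). The 340/380 nm ratio (510 nm emission) gave ∆Fura-2 ratio. EC50 came from a Hill fit, >15 cells, three transfections.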
In general terms: Calcium assays in cells follow changes in intracellular calcium, usually with a dye or a luminescent sensor.

In experiment [2] the target is T1, Transient receptor potential cation channel subfamily V member 2 (Homo sapiens) (UniProt Q9Y5S1).
T1 sequence (whole entry): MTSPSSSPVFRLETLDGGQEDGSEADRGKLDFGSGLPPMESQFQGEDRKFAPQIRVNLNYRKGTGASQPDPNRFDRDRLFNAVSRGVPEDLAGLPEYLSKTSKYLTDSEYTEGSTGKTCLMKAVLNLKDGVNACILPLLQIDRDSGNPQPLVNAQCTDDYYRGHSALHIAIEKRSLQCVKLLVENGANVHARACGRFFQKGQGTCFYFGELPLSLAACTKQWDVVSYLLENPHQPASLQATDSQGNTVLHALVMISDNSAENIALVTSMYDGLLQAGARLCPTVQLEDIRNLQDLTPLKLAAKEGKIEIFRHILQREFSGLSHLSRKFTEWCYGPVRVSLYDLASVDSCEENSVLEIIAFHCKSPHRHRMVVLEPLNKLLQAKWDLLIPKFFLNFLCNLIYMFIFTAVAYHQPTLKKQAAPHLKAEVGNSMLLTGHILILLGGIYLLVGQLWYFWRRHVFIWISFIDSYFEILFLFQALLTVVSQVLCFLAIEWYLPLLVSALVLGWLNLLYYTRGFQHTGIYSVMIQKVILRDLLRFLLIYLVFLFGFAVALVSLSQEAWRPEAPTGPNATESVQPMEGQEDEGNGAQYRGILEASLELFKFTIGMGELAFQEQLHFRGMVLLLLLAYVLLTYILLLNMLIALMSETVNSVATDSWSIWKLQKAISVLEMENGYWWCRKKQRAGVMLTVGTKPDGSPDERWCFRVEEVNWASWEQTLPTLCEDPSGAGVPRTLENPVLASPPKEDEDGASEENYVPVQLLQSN
Description: Activation of TRPV2 expressed in HEK293 cells assessed as increase in intracellular calcium concentration. It counts as cell-based. The gist of the method: (§2)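 HEK293 cells grown in DMEM with 10% human serum at 37 °C/10% CO2 and transfected with the TRPV channel. Cells were loaded with 4 µM Fura-2 AM for 30 min at 37 °C and perfused with Krebs buffer (1.5 mM CaCl2, pH 7.4). Read-out is single-cell 340/380 nm fura-2 ratio imaging against nontransfected cells.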

Experiment [3] concerns the target Transient receptor potential cation channel subfamily V member 4 (Mus musculus) (UniProt Q9EPK8). Description: Activation of mouse wild type TRPV4 expressed in HEK293 cells assessed as increase in intracellular calcium concentration at 500 nM in presence of TRP antagonist ruthenium red.
The target of experiment [4] is Transient receptor potential cation channel subfamily V member 4 (Mus musculus, UniProt Q9EPK8, W586A). Description: Activation of mouse TRPV4 W586A mutant expressed in HEK293 cells assessed as increase in intracellular calcium concentration. It counts as cell-based. The gist of the method:
as §1

In experiment [5] the target is Transient receptor potential cation channel subfamily V member 4 (Mus musculus, UniProt Q9EPK8). Description: Activation of mouse wild type TRPV4 expressed in HEK293 cells assessed as increase in intracellular calcium concentration. It counts as cell-based. The gist of the method:
as §1

Experiment [6] deals with Transient receptor potential cation channel subfamily V member 4 (Mus musculus) (UniProt Q9EPK8). Description: Activation of mouse wild type TRPV4 expressed in HEK293 cells assessed as outward-inward rectifying current density at 500 nM at a holding potential of 100 mV by whole cell patch-clamp assay in absence of calcium. It counts as cell-based. The gist of the method: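 Whole-cell patch clamp was run on mTRPV4-transfected HEK293 cells using ramps from -100 to +100 mV. CaCl2 was omitted from both solutions. Bath (mM): 150 NaCl, 6 CsCl, 1 MgCl2, 10 glucose, 10 HEPES, pH 7.4. Pipette (mM): 20 CsCl, 100 aspartate, 1 MgCl2, 10 HEPES, 4 Na-ATP, 10 BAPTA, pH 7.4. Agonist was added to the bath. Five cells, >2 transfections.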
Transient receptor potential cation channel subfamily V member 4 (Mus musculus), sequence (Q9EPK8 whole entry): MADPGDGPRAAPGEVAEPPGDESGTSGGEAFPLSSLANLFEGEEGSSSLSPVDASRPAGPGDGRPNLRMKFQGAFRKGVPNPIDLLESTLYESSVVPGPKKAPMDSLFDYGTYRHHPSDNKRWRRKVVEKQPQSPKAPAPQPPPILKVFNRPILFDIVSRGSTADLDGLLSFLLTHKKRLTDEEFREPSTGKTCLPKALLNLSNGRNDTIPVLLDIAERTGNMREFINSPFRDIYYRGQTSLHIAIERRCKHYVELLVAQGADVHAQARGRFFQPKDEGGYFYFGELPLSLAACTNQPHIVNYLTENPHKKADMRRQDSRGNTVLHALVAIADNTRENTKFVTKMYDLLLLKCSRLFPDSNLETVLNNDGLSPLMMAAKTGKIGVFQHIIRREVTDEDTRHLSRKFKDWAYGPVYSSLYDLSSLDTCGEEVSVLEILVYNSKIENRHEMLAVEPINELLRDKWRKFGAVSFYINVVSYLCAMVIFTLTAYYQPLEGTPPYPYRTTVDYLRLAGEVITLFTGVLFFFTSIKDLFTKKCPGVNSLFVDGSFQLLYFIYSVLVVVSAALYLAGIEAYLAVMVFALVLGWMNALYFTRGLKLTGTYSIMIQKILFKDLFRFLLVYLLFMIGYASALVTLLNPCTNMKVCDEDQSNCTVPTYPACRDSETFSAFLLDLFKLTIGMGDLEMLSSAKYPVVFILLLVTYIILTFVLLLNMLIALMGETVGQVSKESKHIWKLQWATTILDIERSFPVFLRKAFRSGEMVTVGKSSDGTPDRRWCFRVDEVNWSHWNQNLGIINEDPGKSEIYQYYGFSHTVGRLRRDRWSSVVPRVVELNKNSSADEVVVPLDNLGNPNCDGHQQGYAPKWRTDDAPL
In general terms: Patch clamp records ionic current or voltage across a cell membrane.

Experiment [7] has as its target Transient receptor potential cation channel subfamily V member 1 (Homo sapiens) (UniProt Q8NER1). Description: Activation of TRPV1 expressed in HEK293 cells assessed as increase in intracellular calcium concentration. It counts as cell-based. The gist of the method:
as §2

Active and inactive are the calls of the source. No cut-off for these calls is given here.

The term EC50 denotes the concentration needed to bring the measured effect to its halfway point.

Transient receptor potential cation channel subfamily V member 4 (Mus musculus, UniProt Q9EPK8), sequence (Q9EPK8 whole entry): as above
Transient receptor potential cation channel subfamily V member 1 (Homo sapiens), sequence (Q8NER1 whole entry): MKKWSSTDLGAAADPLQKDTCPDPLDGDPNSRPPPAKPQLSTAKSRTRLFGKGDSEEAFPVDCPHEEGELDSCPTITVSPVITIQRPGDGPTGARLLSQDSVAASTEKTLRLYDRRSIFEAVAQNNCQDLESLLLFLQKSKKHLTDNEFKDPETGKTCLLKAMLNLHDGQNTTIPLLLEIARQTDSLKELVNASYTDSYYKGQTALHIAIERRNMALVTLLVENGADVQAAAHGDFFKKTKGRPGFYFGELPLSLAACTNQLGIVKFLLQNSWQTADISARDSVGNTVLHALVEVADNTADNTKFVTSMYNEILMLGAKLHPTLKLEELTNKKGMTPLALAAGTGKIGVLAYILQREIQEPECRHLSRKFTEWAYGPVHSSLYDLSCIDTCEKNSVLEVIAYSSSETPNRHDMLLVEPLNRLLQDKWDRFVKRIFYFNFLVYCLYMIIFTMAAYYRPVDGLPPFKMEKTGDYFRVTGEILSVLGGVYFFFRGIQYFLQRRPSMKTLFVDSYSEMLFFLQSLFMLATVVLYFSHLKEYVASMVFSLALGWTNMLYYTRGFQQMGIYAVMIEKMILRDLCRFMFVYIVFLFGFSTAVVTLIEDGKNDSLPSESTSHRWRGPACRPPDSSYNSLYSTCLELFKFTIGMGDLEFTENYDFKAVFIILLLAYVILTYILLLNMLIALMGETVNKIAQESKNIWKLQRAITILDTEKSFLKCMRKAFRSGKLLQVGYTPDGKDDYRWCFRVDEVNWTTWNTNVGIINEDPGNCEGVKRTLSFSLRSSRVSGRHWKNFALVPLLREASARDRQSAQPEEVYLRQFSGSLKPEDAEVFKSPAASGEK
Transient receptor potential cation channel subfamily V member 4 (Mus musculus, UniProt Q9EPK8, S557A), sequence (Q9EPK8 whole entry S557A, the tested form may be a part): as the sequence (Q9EPK8 whole entry) above, with S557A counted along it
Transient receptor potential cation channel subfamily V member 4 (Mus musculus, UniProt Q9EPK8, W586A), sequence (Q9EPK8 whole entry W586A): as the sequence (Q9EPK8 whole entry) above, with W586A counted along it

Regarding `CCCCCCCCCC(=O)O[C@@H]1[C@@H](C)[C@]2(O)[C@@H]3C4C([C@H]2[C@@H]2C(C)(C)[C@]12OC(=O)CCCCCCCCC)C1(CO)C[C@H]3C(=O)C41C` (stereo partly drawn), the outcome in the experiment with HEK293 was Active. The EC50 in experiment [1] was 0.24 µM; in experiment [4], 3.64 µM; in experiment [5], 0.175 µM. Also, the outcome in experiment [2], in experiment [3] and in experiment [7] was inactive. The Activity in experiment [6] worked out at 635.

Values taken from ChEMBL document CHEMBL1138474, “Modulation of the transient receptor potential vanilloid channel TRPV4 by 4alpha-phorbol esters: a structure-activity study” (J Med Chem, 2009).
